From ChEMBL document CHEMBL3351710, “Synthesis of novel thiadiazolotriazin-4-ones and study of their mosquito-larvicidal and antibacterial properties” (Eur J Med Chem, 2014)
≈ marks a conversion by molar mass, not a printed value.

Columns and labels:
Escherichia coli [1] = test: Antibacterial activity against Escherichia coli MTCC-725 assessed as zone of inhibition at 1 ug/ml; format: functional; details: read-out: DIZ
Summary of the method: (§1)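 Disc diffusion on Nutrient Agar. Strains were first grown on NA for 24 h at 37 °C, then spread as a lawn. Compounds were dissolved in DMSO. Sterile 6 mm discs were saturated with test solution, dried under laminar flow and placed on the inoculated plates. Plates were incubated at 37 °C for 18–24 h, and clear-zone diameters were measured.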

Staphylococcus aureus [2] = test: Antibacterial activity against Staphylococcus aureus MTCC-7443 assessed as zone of inhibition at 1 ug/ml; format: functional; details: read-out: DIZ; summary of the method: as §1
Aeromonas hydrophila [3] = test: Antibacterial activity against Aeromonas hydrophila MTCC-1739 assessed as zone of inhibition at 1 ug/ml; format: functional; details: read-out: DIZ; summary of the method: as §1
Anopheles stephensi [4] = test: Larvicidal activity against Anopheles stephensi late III or early IV instar larvae assessed as mortality after 24 hrs relative to untreated control; format: functional
Summary of the method: (§2)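 25 late III/early IV instar larvae in 250 mL water per beaker, exposed to a range of concentrations; a negative control ran with each set and malathion served as reference insecticide. Mortality was scored after 24 h in triplicate per sample. LC50 with 95% confidence limits was derived by Abbott's formula and log probit analysis.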

Anopheles stephensi [5] = test: Larvicidal activity against Anopheles stephensi late III or early IV instar larvae assessed as mortality after 24 hrs; format: functional; details: for LC50: Anopheles stephensi, iv, 24 h; summary of the method: as §2
Mus musculus = test: Toxicity in po dosed Swiss albino mouse after 72 hrs; format: organism-based; details: in vivo
Bacillus subtilis [6] = test: Antibacterial activity against Bacillus subtilis MTCC-441 assessed as zone of inhibition at 1 ug/ml; format: functional; details: read-out: DIZ; summary of the method: as §1
Staphylococcus aureus [7] = test: Antibacterial activity against Staphylococcus aureus MTCC-7443 assessed as zone of inhibition at 10 ug/disc; format: functional; details: read-out: DIZ; summary of the method: as §1
Escherichia coli [8] = test: Antibacterial activity against Escherichia coli MTCC-725 assessed as zone of inhibition at 10 ug/disc; format: functional; details: read-out: DIZ; summary of the method: as §1
Aeromonas hydrophila [9] = test: Antibacterial activity against Aeromonas hydrophila MTCC-1739 assessed as zone of inhibition at 10 ug/disc; format: functional; details: read-out: DIZ; summary of the method: as §1
Bacillus subtilis [10] = test: Antibacterial activity against Bacillus subtilis MTCC-441 assessed as zone of inhibition at 10 ug/disc; format: functional; details: read-out: DIZ; summary of the method: as §1

SMILES	zone of inhibition at 1 µg/mL (Escherichia coli [1])	zone of inhibition at 1 µg/mL (Staphylococcus aureus [2])	zone of inhibition at 1 µg/mL (Aeromonas hydrophila [3])	Ratio (Anopheles stephensi [4])	LC90 (Anopheles stephensi [5])	LC50 (Anopheles stephensi [5])	MLD (Mus musculus)	zone of inhibition at 1 µg/mL (Bacillus subtilis [6])	zone of inhibition at 10 µg/disc (Staphylococcus aureus [7])	zone of inhibition at 10 µg/disc (Escherichia coli [8])	zone of inhibition at 10 µg/disc (Aeromonas hydrophila [9])	zone of inhibition at 10 µg/disc (Bacillus subtilis [10])
Cc1cc(Cl)ccc1OCc1nn2c(=O)c(C(C)(C)C)nnc2s1	18.9 mm	12.6 mm	19.6 mm	0.17	71.45 µg/mL (≈ 196 µM)	49.3 µg/mL (≈ 135 µM)						
CC(=O)c1ccc(OCc2nn3c(=O)c(C(C)(C)C)nnc3s2)cc1	22.7 mm	18.7 mm	19.3 mm	0.1	135.9 µg/mL (≈ 379 µM)	86.6 µg/mL (≈ 242 µM)	1820 mg/kg	25.7 mm				
CC(C)(C)c1nnc2sc(COc3ccc(I)cc3)nn2c1=O				0.11	124.77 µg/mL (≈ 282 µM)	77.5 µg/mL (≈ 175 µM)		11.9 mm				
CC(C)(C)c1nnc2sc(COc3cc(Cl)c(Cl)cc3Cl)nn2c1=O	16.5 mm	22.4 mm	17.5 mm	0.11	115.05 µg/mL (≈ 274 µM)	81.6 µg/mL (≈ 194 µM)		19.3 mm				
CC(C)(C)c1nnc2sc(COc3ccccc3Cl)nn2c1=O	19.5 mm	16.6 mm	16.5 mm	0.12	113.57 µg/mL (≈ 324 µM)	72.8 µg/mL (≈ 208 µM)		18.9 mm				
CC(C)(C)c1nnc2sc(C(C)(C)Oc3ccc(Cl)cc3)nn2c1=O	21.1 mm	19.6 mm	22.4 mm	0.15	87.49 µg/mL (≈ 231 µM)	55.2 µg/mL (≈ 146 µM)	2260 mg/kg	18.4 mm				
CC(C)(C)c1nnc2sc(COc3ccccc3)nn2c1=O	10.9 mm	12.3 mm		0.11	120.98 µg/mL (≈ 382 µM)	79.2 µg/mL (≈ 250 µM)						
COc1ccccc1OCc1nn2c(=O)c(C(C)(C)C)nnc2s1	15.6 mm	21.7 mm	13.9 mm	0.34	37.78 µg/mL (≈ 109 µM)	25.7 µg/mL (≈ 74.2 µM)		19.2 mm				
CC(C)(C)c1nnc2sc(COc3ccc(O)cc3)nn2c1=O	14.3 mm	11.7 mm	10.5 mm	0.4	32.11 µg/mL (≈ 96.6 µM)	21.7 µg/mL (≈ 65.3 µM)	1360 mg/kg					
CC(C)(C)c1nnc2sc(COc3ccccc3[N+](=O)[O-])nn2c1=O	11.7 mm	19.8 mm	9.6 mm	0.12	105.04 µg/mL (≈ 291 µM)	70.5 µg/mL (≈ 195 µM)		16.8 mm				
Cc1cccc(C)c1OCc1nn2c(=O)c(C(C)(C)C)nnc2s1	11.4 mm		10.4 mm	0.11	115.2 µg/mL (≈ 334 µM)	103 µg/mL (≈ 298 µM)		9.8 mm				
Cc1cc(C)c(C)c(OCc2nn3c(=O)c(C(C)(C)C)nnc3s2)c1	18.9 mm	17.6 mm	15.6 mm	0.29	45.05 µg/mL (≈ 126 µM)	39.8 µg/mL (≈ 111 µM)		15.6 mm				
CC(C)(C)c1nnc2sc(COc3ccc(Cl)cc3Cl)nn2c1=O		10.8 mm	9.7 mm	0.18	73.2 µg/mL (≈ 190 µM)	48.7 µg/mL (≈ 126 µM)		12.9 mm				
CC(C)(C)c1nnc2sc(COc3ccc(Cl)cc3)nn2c1=O	13.9 mm		12.5 mm	0.14	90.45 µg/mL (≈ 258 µM)	61.3 µg/mL (≈ 175 µM)		11.2 mm				
CCOC(=O)CC(SP(=S)(OC)OC)C(=O)OCC (configuration not stated) [MALATHION]					12.01 µg/mL (≈ 36.4 µM)	8.7 µg/mL (≈ 26.3 µM)						
CN[C@@H]1[C@H](O[C@H]2[C@H](O[C@H]3[C@H](O)[C@@H](O)[C@H](N=C(N)N)[C@@H](O)[C@@H]3N=C(N)N)O[C@@H](C)[C@]2(O)C=O)O[C@@H](CO)[C@H](O)[C@H]1O [STREPTOMYCIN]									31.5 mm	26.3 mm	22.4 mm	33.6 mm
